# Compound activity as filed in PubChem.
# The list is not random: actives were taken first. Their share in the collection is about 3.6%.
# MITF act: activators of MITF-driven TRPM1 promoter activity in SK-MEL-5 cells | SK-MEL-5 TRPM1-promoter luciferase, 24 h; % of positive control, neutral wells = 0 | activation, % at 12.5 µM | actives 0.75% (n = 300,000);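 active means mean activation of at least 80% with every replicate also reaching 80%; inconclusive means mean reaches 80% but some replicate falls short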;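 further: 0% = neutral control wells and 100% = parthenolide positive control wells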
# SR-BI DiI-HDL act: enhances SR-BI lipid uptake from DiI-HDL | CHO ldlA[mSR-BI] cells, DiI-HDL uptake fluorescence, 3 h; 100 = double the neutral-control signal | activation, % at 12.5 µM | actives 0.096% (n = 320,000);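 active means mean replicate activation of at least 60% and every replicate at or above 60%; inconclusive means mean or all-replicate condition met, but not both; inactive means mean below 60% and not all replicates reaching 60%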;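 further: 0% = median plate neutral-control signal and 100% = twice that signal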
#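 material = CHO ldlA[mSR-BI] cells | medium = Ham's F12 with 0.5% BSA, HEPES 25 mM, pH 7.4 | reagent = fluorescent DiI-HDL, 10 µg/mL final | compound dosing = single-point compound dose | incubation = 3 h, 37 °C | measured by = bottom-read fluorescence, 550/595 nm | measure = HDL uptake via cellular fluorescence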
# HSF-1 act: increases HSF-1 driven luciferase reporter signal; actives 1.7% (n = 300,000); NIH3T3-HGL HSF-1 luciferase reporter, MG132, 8 h; 100% = twice DMSO control signal; activation, % at 9 µM;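 active means mean replicate activation of at least 50% with a set share of replicates each reaching 50%; inconclusive means only one of those two conditions met; inactive means mean below 50% and too few replicates reaching it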;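 further: 0% = median of the neutral control wells and 100% = twice that signal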
# SR-BI DiI inh: blocks mouse SR-BI lipid uptake from DiI-HDL | ldlA[mSR-BI] CHO cells, DiI-HDL uptake fluorescence, 3 h | inhibition, % at 12.5 µM | actives 0.96% (n = 320,000) | AID 488896;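 active means mean replicate inhibition of at least 70% and a set share of replicates each scoring 70 or more; inconclusive means meets just one of the two criteria; inactive means fails both criteria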;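 further: 0% = median of neutral control wells and 100% = median of positive control wells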
# Target sequence (Q61009 whole entry, looked up): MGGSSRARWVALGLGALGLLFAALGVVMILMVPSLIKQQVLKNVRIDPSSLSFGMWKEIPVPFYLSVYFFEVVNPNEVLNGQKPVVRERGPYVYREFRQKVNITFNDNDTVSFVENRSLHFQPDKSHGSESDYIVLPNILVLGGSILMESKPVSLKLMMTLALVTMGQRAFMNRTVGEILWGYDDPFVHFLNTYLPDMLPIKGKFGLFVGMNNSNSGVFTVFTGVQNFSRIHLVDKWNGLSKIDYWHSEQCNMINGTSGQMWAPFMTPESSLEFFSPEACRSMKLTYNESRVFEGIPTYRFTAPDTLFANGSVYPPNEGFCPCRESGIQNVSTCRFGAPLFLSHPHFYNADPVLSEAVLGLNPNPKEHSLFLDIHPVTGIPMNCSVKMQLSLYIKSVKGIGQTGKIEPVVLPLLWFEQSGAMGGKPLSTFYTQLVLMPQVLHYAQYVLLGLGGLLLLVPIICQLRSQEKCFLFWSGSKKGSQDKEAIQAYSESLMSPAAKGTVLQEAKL
# Wnt act: activators of Wnt/beta-catenin signaling. Wnt/beta-catenin reporter cell assay, activator, plate reader. activation, % at 9.35 µM. actives 1.2% (n = 300,000); in the data active means activation above about 30%, passing the limit was not always enough; inconclusive means no clear call, values can overlap the other calls;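 further: 0% = neutral control wells and 100% = positive control wells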
# * = called active by the depositor; ? = inconclusive; . = not tested or not shown; ! = a repeat was not active.
SMILES,MITF act,SR-BI DiI-HDL act,HSF-1 act,SR-BI DiI inh,Wnt act
Cc1sc(NC(=O)COc2ccccc2)c(C#N)c1-c1ccccc1,15.6,1.5,32.4,-1.5,.
CNC(=O)C[C@H]1C(=O)N(c2ccccc2)C[C@@H]1C,.,.,.,.,-0.9
COc1ccc2oc(=O)c(C(=O)N3CCN(c4ccccc4C)CC3)cc2c1,105.5*,0.6,30.0,-0.6,49.5*
O=C1c2cccc3cccc(c23)C(=O)N1CCN1CCN(C(=S)Nc2ccccc2)CC1,-1.1,-71.7,35.6,71.7*,.
CC1(C)CC(=O)C=C(c2ccccc2-c2ccc3c(c2)OCO3)C1=O,.,.,.,.,-1.9
COc1ccc2nc(NC(=O)c3ccccc3C(=O)O)sc2c1,1.5,14.5,2.1,-14.5,1.4
COC1C(O)CCC2(CO2)C1C1(C)OC1CC=C(C)C (configuration not stated),.,.,.,.,-1.5
Cc1cccc(-c2cc(C(=O)Nc3ccncc3)c3ccccc3n2)c1,-17.0,-61.7,63.1*,61.7,-1.9
CCOC(=O)C1=CCC(c2ccc([N+](=O)[O-])cc2)N(S(=O)(=O)c2ccc(C)cc2)C1 (configuration not stated),.,.,.,.,-1.7
CC(C)(C)N1C(=O)c2ccc(C(=O)Nc3nccs3)cc2C1=O,139.8*,8.6,37.3,-8.6,.
O=C(/C=C/c1ccc2c(c1)OCO2)c1ccc(F)cc1,62.4,5.7,25.8,-5.7,27.2
Cc1cc(CN2CCCCC2C(=O)Nc2ccc(Oc3cccnc3)cc2)oc1C (configuration not stated),19.3,.,21.7,78.6*,4.6
Cn1c(SCc2ccc(F)cc2)nnc1-c1cccs1,85.9*,18.0,50.0,-18.0,21.9
CCOc1ccc(NC(=O)CSc2nccn2Cc2ccco2)cc1,48.6,20.3,17.5,-20.3,10.4
COc1cccc(-c2nc(NCc3ccccc3)c3ccccc3n2)c1O,-8.3,-61.1,33.0,61.1,-1.4
Cc1ccc(C(=O)Nc2ccc3c(c2)ncn3C)cc1,63.0,3.3,35.3,-3.3,38.1*
Cc1cccc(NC(=O)c2ccc3c(c2)OCCO3)c1C,113.0*,.,49.5,.,5.7
COc1ccc(NC(=O)CSc2nccn2Cc2ccco2)cc1,57.1,2.7,36.5,-2.7,36.4*
O=C(O)c1ccc(N/N=C/c2cc3ccccc3nc2Cl)cc1,88.4*,.,-5.8,.,28.9
CC(C)C[C@H](NC(=O)N1CCOCC1)C(=O)N1CCC[C@H]1C(=O)NCc1ccccc1,.,.,.,.,-6.7
CSc1ccc(Cn2c(C)c(C(=O)NCc3cccs3)sc2=O)cc1,.,.,.,.,-2.5
CN(C)C(=O)c1ccc(-c2n[nH]c(=O)c3ccccc23)cc1,4.7,8.3,-15.3,-8.3,-1.9
Cc1cc(Br)c2nc(-c3ccc(F)cc3)c(Cc3cccc(Cl)c3)n2c1,.,.,.,.,0.4
O=C(O)COc1ccc(/C=C/c2nc(-c3ccccc3O)n[nH]2)cc1,.,-5.0,-7.3,5.0,-1.6
Cc1ccc(-c2csc(NC(=O)CN3C(=O)CCC3=O)n2)cc1,8.6,-3.8,1.5,3.8,2.4
SMILES,MITF act,SR-BI DiI-HDL act,HSF-1 act,SR-BI DiI inh,Wnt act
COCCNC(=O)c1ccc2c(Cl)c3c(nc2c1)CCC3,100.0*,18.5,8.6,-18.5,35.9*
COc1ccc(CCNC(=O)c2ccc(F)c(S(=O)(=O)N3CCCCC3)c2)cc1,.,.,.,.,0.4
CN(C)CCN1CCN(C2CN(C3CCCC3)S(=O)(=O)C2)CC1 (configuration not stated),.,.,.,.,-1.1
Oc1c(C(c2ccccc2)N2CCCCC2)ccc2ccccc12 (configuration not stated),.,.,.,.,-3.3
CCOc1ccc2sc(NS(=O)(=O)c3ccc(OC)c(OC)c3)nc2c1,-9.9,-4.4,64.4*,4.4,.
O=C(Nc1cccnc1)c1cc(-c2cc(Cl)ccc2O)n[nH]1,?,.,-0.7,.,37.9*
Fc1ccccc1COc1ccc(/C=N/n2cnnc2)cc1,.,-0.9,11.5,0.9,36.8*
c1ccc(CCSc2nccn2-c2ccccc2)cc1,.,-11.6,57.7*,11.6,24.0
COc1ccc2nc(NC(=O)Nc3ccccc3)sc2c1,68.0,-38.7,30.5,41.7,56.3*!
CN1OC[C@@H]2CN[C@H](c3ccc(N4CCCCC4)cc3)C[C@@H]21,.,.,.,.,0.1
O=C(O)C1c2ccccc2Cc2ccccc21,.,.,.,.,-1.5
O=C(Nc1cccc(Br)c1)c1cc2ccccc2o1,51.9,-27.3,86.0*,27.3,-3.1
O=C(CN1C(=O)/C(=C\c2ccccc2Cl)Sc2ccccc21)NCCCN1CCOCC1,5.7,12.2,18.8,-12.2,-1.6
CCn1cc(C(=O)N2CCCC(C(=O)c3cccc(C(F)(F)F)c3)C2)cn1 (configuration not stated),.,.,.,.,-1.4
CCCc1[nH]n(-c2ccc([N+](=O)[O-])cc2)c(=O)c1C=NCCc1c[nH]c2ccccc12,2.3,-79.3,24.9,79.3*,.
COc1cccc(C(=O)N[C@H](C(=O)N2CCC[C@H]2C(=O)NC2CCCC2)c2ccccc2)c1,.,.,.,.,-2.0
COc1ccc2nc(NC(=O)Cc3cccs3)sc2c1,53.0,-8.5,64.6*,8.5,.
Cc1ccsc1/C=C1\CCc2ccccc2C1=O,.,18.2,-14.4,-18.2,.
CC(NC(=O)Cn1nc(-c2ccccc2)c2ccccc2c1=O)c1ccccc1 (configuration not stated),-5.5,-14.6,21.0,14.6,-10.4
O=C(O)c1ccc(-c2cccc(-c3nn4c(=O)cc(N5CCNCC5)nc4s3)c2)cc1,.,.,.,.,-2.2
CC1=NN(C(=O)c2ccccc2)C(O)(c2ccc(Br)cc2)C1 (configuration not stated),.,-94.3,83.2*,94.3*,7.3
O=C(CSc1ncn(-c2ccccc2)n1)c1cccs1,90.4*,7.0,?,-7.0,?
Cc1cc(/C=N/NC(=O)c2ccncc2)c(C)n1-c1ccccc1,29.5,-11.0,6.8,11.0,22.7
COc1cccc(CN2CCC2(C)C(=O)Nc2ccc(C)c(O)c2)c1F (configuration not stated),.,.,.,.,-2.5
O=c1c2ccccc2[nH]c(=S)n1CCN1CCCCC1,0.4,9.7,25.6,-9.7,3.0
Cc1cc(C)c2c(N)c(C(=O)Nc3ccc(C)c(C)c3)sc2n1,126.4*,-60.6,45.0,60.6,20.6
Cc1ccc(C(=O)Nc2ncc(Cc3ccc(F)cc3)s2)o1,143.6*,19.3,68.1*,-19.3,65.3*
CC(C)C1C(C#N)=C(N)Oc2n[nH]c(-c3ccccc3)c21 (configuration not stated),.,13.7,12.6,-13.7,0.7
